The results in this text go back to ChEMBL document CHEMBL2150980 (Eur J Med Chem, 2012).

Molecules are shown by their SMILES.

Usually pA2 stands for a measure of antagonist potency on a negative log scale. The Ki is a dissociation constant, usually derived from enzyme kinetics or from competition with a known ligand.

The target in assay [1] is T1, Adrenergic receptor alpha-2 (Rattus norvegicus, UniProt P22086+P19328+P22909).
T1 sequence (P22086 whole entry): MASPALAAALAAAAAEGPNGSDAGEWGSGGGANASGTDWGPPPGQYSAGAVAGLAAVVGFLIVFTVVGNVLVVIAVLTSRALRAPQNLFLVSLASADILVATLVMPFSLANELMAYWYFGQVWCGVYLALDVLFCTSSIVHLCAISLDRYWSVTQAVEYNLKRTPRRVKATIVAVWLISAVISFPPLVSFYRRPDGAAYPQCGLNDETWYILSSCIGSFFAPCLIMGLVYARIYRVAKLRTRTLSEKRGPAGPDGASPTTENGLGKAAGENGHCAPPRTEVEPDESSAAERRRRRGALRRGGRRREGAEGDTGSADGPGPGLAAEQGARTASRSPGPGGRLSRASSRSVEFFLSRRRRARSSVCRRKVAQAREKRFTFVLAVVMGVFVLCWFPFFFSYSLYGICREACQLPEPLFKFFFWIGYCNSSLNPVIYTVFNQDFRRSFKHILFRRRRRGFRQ
T1 sequence (P19328 whole entry): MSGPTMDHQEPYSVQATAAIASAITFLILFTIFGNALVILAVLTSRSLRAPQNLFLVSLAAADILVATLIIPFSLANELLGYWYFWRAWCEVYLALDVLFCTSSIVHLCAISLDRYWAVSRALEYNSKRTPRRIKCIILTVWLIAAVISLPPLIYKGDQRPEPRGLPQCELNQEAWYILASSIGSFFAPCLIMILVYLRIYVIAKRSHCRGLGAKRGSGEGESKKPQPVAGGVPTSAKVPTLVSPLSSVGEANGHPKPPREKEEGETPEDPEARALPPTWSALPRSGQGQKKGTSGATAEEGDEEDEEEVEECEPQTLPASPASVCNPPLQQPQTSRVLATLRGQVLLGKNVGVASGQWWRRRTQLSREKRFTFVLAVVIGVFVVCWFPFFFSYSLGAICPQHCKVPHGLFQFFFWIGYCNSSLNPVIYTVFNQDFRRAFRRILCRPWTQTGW
T1 sequence (P22909 whole entry): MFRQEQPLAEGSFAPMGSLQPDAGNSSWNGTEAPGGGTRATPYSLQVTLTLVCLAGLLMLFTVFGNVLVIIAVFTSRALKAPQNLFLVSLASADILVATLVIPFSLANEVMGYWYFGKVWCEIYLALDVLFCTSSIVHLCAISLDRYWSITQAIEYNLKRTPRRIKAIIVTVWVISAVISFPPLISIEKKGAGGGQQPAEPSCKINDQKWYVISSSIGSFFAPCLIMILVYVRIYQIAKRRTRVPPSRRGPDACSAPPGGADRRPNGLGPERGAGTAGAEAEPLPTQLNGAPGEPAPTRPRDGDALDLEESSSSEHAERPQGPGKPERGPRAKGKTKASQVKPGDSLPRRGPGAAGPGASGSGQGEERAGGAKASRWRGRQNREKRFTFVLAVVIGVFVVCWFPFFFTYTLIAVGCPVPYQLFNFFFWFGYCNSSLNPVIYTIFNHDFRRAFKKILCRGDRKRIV
Description: Antagonist activity at alpha2 adrenoceptor in Sprague-Dawley rat prostatic vas deferens assessed as suppression of clonidine-mediated inhibition of twitch response after 30 mins. Format: functional, tissue-based. In a few lines:
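Prostatic vas deferens segments (1.5–2 cm) in Krebs at 37 °C, field-stimulated at 0.1 Hz with 3 ms square pulses, 20–40 V. Equilibrated 1 h at 0.35 g resting tension.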

Assay [2] concerns the target T2, Alpha-1A adrenergic receptor (Rattus norvegicus, UniProt P43140).
T2 sequence (P43140 whole entry): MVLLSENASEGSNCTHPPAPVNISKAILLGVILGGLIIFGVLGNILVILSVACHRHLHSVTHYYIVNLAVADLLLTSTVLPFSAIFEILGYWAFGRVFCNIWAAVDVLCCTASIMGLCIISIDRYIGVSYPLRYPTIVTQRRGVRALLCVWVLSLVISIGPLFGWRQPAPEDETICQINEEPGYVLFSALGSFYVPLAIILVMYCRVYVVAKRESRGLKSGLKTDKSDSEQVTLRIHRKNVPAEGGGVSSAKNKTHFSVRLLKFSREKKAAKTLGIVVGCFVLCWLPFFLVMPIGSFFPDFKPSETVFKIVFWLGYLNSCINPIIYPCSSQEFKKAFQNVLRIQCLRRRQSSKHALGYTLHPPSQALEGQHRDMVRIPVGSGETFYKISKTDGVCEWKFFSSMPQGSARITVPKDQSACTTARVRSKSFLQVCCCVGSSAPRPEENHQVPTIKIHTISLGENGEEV
Description: Antagonist activity at alpha1A adrenoceptor in Sprague-Dawley rat prostate assessed as inhibition of noradrenaline-induced contractions after 30 mins. The assay is classed as functional, tissue-based, Prostate gland. The settings on record: read-out: pA2 (converted). In a few lines:
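Rat (200–250 g) prostatic strips, 8–10 mm × 1–2 mm, held at 2 g resting tension in modified Krebs (NaCl 118.0, KCl 4.7, CaCl2 2.5, MgSO4 1.18, NaHCO3 25.0, KH2PO4 1.18, glucose 5.5 mM).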

For assay [3], the target named is T3, 5-hydroxytryptamine receptor 1A (Rattus norvegicus, UniProt P19327).
T3 sequence (P19327 whole entry): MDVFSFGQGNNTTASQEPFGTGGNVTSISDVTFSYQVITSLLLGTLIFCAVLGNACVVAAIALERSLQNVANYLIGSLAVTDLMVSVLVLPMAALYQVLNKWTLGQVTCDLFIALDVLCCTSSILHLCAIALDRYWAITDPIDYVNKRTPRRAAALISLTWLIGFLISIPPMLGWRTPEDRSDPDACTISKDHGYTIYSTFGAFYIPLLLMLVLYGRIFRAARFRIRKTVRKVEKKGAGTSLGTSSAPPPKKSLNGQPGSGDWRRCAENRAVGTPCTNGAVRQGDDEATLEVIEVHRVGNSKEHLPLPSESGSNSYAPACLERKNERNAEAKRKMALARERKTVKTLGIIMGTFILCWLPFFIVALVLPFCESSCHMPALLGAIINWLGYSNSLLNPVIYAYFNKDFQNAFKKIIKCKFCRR
Description: Displacement of [3H]-8-OH-DPAT from 5-HT1A receptor in rat hippocampal membranes after 30 mins by liquid scintillation counting. Format: cell membranes, Hippocampus, Membrane. A digest of the protocol:
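Crude rat hippocampal membranes in Tris-HCl 50 mM, pH 7.7, with pargyline and 4 mM CaCl2. […] Stopped by GF/B filtration, then scintillation counting. Ki from IC50 via Cheng–Prusoff; ≥3 experiments in triplicate.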
On the technique in general: In a radioligand displacement assay an active substance lowers the binding of a labelled ligand.

With `COc1cccc(OC)c1OCCNC[C@H]1COc2cccc(Cl)c2O1.Cl`, in assay [1], the pA2 came out at 6.02. In addition, the Kb in assay [2] is 0.912 nM. Also, the Ki in assay [3] is 1.7 nM.
For the compound `COc1cccc(OC)c1OCCNC[C@H]1COc2cccc(O)c2O1.Cl`, the pA2 in assay [1] is under 5. The Kb in assay [2] was 50.1 nM. The compound also had a Ki in assay [3] of 1 nM.
Regarding `COc1cccc(OC)c1OCCNC[C@H]1COc2c(OC)cccc2O1.Cl`, in assay [1], the pA2 is 5.67. The Kb in assay [2] is 39.8 nM. This compound had a Ki in assay [3] of 28.8 nM.
The like results for `COc1cccc(OC)c1OCCNC[C@H]1COc2cccc(F)c2O1.Cl` were, in that order, 6.26, 1.2 nM and 1.41 nM.
The like results for `COc1cccc(OC)c1OCCNC[C@H]1COc2cccc(OC)c2O1.Cl` were, in that order, 6.23, 2.82 nM and 0.851 nM.
